# Source: PubChem
# UCH37 DUB inh: inhibitors of human UCH37 deubiquitinase, primary screen, biochemical, Ub-AMC cleavage, fluorescence; 330,000 compounds, 0.33% hits; Ubiquitin carboxyl-terminal hydrolase isozyme L5 (Homo sapiens), Q9Y5K5; purified proteasome/UCH37; inhibition, % (test concentration not listed); AID 588478, 2011;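 active means mean inhibition over replicate wells above about 20%, limit read from the data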;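 further: 0% = compound-free wells with enzyme and 100% = wells lacking proteasome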
# Target sequence (Q9Y5K5 whole entry, looked up): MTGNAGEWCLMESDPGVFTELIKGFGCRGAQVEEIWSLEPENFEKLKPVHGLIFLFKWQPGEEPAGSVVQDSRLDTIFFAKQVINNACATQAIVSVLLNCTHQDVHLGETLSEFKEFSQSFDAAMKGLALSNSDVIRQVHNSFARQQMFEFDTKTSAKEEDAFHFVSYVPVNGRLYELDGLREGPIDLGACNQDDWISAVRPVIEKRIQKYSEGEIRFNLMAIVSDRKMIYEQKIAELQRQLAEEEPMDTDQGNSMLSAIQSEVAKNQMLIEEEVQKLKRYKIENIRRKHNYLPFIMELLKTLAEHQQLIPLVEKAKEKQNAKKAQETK
#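 system = Proteasome-associated human UCH37 deubiquitinase | amount = 0.15 nM proteasome as dispensed | medium = pH 7.4 Tris-HCl (50 mM) with ovalbumin, ATP-MgCl2, DTT | incubation = 30 min preincubation with enzyme, 25 min cleavage at room temperature | detection = AMC fluorescence 355/460 nm | read-out basis = percent inhibition | controls = no-proteasome and no-compound wells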
# MEKK2 mut-MEK5: MEK5 binding signal on mutant MEKK2 PB1, primary screen, biochemical, multiplex bead flow cytometry, Alexa488-MEK5; 290,000 compounds, 0.35% hits; Alexa488-MEK5 binding to MEKK2 mutant; percent response, % at 10 µM; in the data active means percent response above about 24%, passing the limit was not always enough
# MEKK3 PB1 HTS: modulators of MEKK3-MEK5 PB1 binding, primary screen, biochemical, wildtype MEKK3, multiplex bead flow cytometry, Alexa488-MEK5. Mitogen-activated protein kinase kinase kinase 3 (Homo sapiens), Q99759. bead-based flow cytometry, Alexa488-MEK5 binding to MEKK3; actives lie on both sides; 0 = blocked by unlabeled MEK5, 100 = vehicle. binding response (% of control), % at 10 µM. 290,000 compounds, 1.4% hits;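 active means binding response more than 3 SD above or below the average of its plate-row segment, actives on both sides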;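 further: Alexa488 bead fluorescence after subtracting the streptavidin-only scavenger bead signal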
# Rce1 inh: yeast Rce1p protease inhibitors, primary screen, biochemical, fluorescence, cell-free homogeneous; CAAX prenyl protease 2 (Saccharomyces cerevisiae (strain ATCC 204508 / S288c)), Q03530; yeast membranes, quenched prenylated peptide cleavage fluorescence; calls only; 290,000 compounds, 0.27% hits; AID 2563, 2010;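 active means fall in fluorescence gain of 50% or more versus controls, with final raw signal at or below 3038400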;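 further: plate controls were neutral control wells for no effect and wells lacking membranes for full effect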
# Target sequence (Q03530 whole entry, looked up): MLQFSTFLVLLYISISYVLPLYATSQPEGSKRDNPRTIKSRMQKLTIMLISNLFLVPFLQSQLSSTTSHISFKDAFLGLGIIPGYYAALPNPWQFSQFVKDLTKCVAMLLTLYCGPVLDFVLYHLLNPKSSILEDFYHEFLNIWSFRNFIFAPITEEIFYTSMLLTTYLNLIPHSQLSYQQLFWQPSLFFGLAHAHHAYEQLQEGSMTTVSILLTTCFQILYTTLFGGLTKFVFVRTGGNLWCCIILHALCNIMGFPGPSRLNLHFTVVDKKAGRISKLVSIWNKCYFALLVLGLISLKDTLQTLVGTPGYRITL
# T cell modulator: modulators of CD8 T cell-vesicle binding, primary screen, mouse 2C CD8+ T cells, flow cytometry | 2C CD8+ T cell-vesicle binding; hits give low values | response (vesicle binding), % at 7 µM | 330,000 compounds, 0.068% hits | AID 2052, 2009;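 active means response, share of CD8 T cells binding vesicles, and their 90th percentile fluorescence all below set limits, cut at about 80% in these data, passing the limit was not always enough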;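 further: values below 100% mean blocked vesicle binding to the CD8+ T cells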
#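 Assay system: 2C TCR transgenic mouse naive CD8+ T cells, MACS-purified | Read-out: CD8+ gate FL2 mean fluorescence as % of same-row positive control | Signal: High-throughput flow cytometry with anti-B7-1 and anti-CD8 staining | Timing: Binding step 1.5 h, 37 °C, antibody labelling 20 min, ice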
# MEKK2 WT-MEK5: modulators of MEK5 binding to wildtype MEKK2, primary screen, biochemical, multiplex bead flow cytometry, Alexa488-MEK5. Alexa488-MEK5 binding to MEKK2 WT; actives lie on both sides. binding response (% of control), % at 10 µM. 290,000 compounds, 1.1% hits; in the data active means binding response below about 67% or above about 130%
# MEKK2wt confirm: modulators of MEK5 binding to wildtype MEKK2, confirmation, biochemical, single concentration, multiplex bead flow cytometry | shares compounds with MEKK3 PB1 HTS | Alexa488-MEK5 binding to MEKK2 WT; actives lie on both sides | binding response (% of control), % at 10 µM | 5,900 compounds, 2.4% hits | AID 1892, 2009; in the data active means binding response below about 16% or above about 210%; inactive means in between
# MEKK2mut confirm: mutant MEKK2 PB1-MEK5 binding signal retest – biochemical, single concentration, multiplex bead flow cytometry, confirmation; shares compounds with MEKK3 PB1 HTS; Alexa488-MEK5 binding to MEKK2 mutant; percent response, % at 10 µM; 5,900 compounds, 2% hits; AID 1893, 2009; in the data active means percent response mostly above about 71%, no sharp cut-off; inactive means mostly below about 38%;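 further: higher means compound restores mutant binding toward wildtype level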
# MEKK3 confirm: MEKK3 wild-type PB1 binding to MEK5, inhibitors, confirmation, biochemical, bead multiplex flow cytometry, single concentration, wildtype; shares compounds with MEKK3 PB1 HTS; Alexa488-MEK5 binding to MEKK3; hits give low values; binding response (% of control), % at 10 µM; 5,900 compounds, 1.8% hits; AID 1894, 2009;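 active means binding response below 72% of control, or above a set upper limit, though filed actives all read lower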;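 further: 100% = DMSO only wells and 0% = binding blocked by excess unlabeled MEK5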
# * = called active by the depositor; i = inactive; · = no result shown; [ ] = dose if it differs, or a comment. The list is not random: actives were taken first. Their share in the collection is about 2.5%.
SMILES,UCH37 DUB inh,MEKK2 mut-MEK5,MEKK3 PB1 HTS,Rce1 inh,T cell modulator,MEKK2 WT-MEK5,MEKK2wt confirm,MEKK2mut confirm,MEKK3 confirm
N#CC(C#N)=C1C=CC=CN1/C(=C\c1ccco1)C(=O)c1ccc(Br)cc1,-9,1,137*,·,263,106,100,-2,102
Cc1cccc(C=Nn2c(-c3ccco3)n[nH]c2=S)c1,5,·,·,·,·,·,·,·,·
C#CCOCCOCCOCCNc1nc(N2CCN(C(=O)[C@H](Cc3cc4ccccc4[nH]3)n3cc([C@@H](N)CC(C)C)nn3)CC2)nc(N2CCN(C(=O)[C@H](Cc3cc4ccccc4[nH]3)n3cc([C@@H](N)CC(C)C)nn3)CC2)n1,1,112*,118,i,731,258*,289*,132*,112
COc1ccc(S(=O)(=O)N(C)CC(=O)Nc2ccccc2SC)cc1Cl,3,-8,82*[inhibitor],i,268,89,102,3,107
Oc1ccc(Cl)cc1-c1cc(-c2ccco2)[nH]n1,0,-16,78*[inhibitor],i,415,88,97,-12,92
COCCN1C=C2C(=O)C(C)(OC(=O)CCC(=O)OC)C(=O)C(Br)=C2C=C1c1ccc(OC)cc1 (stereo not given),·,1,97,i,262,96,·,·,·
CCN1C(=O)/C(=C\N(C)C)NC1=S,9,4,107,i,208,110,·,·,·
CN(C)S(=O)(=O)NCCNC(=O)c1cc(OCC(F)(F)F)ccc1OCC(F)(F)F,0,-1,86,i,205,100,·,·,·
COC(=O)c1cc(C)nc2c1c(C)nn2-c1ccccc1,·,·,·,·,249,·,·,·,·
CC(=O)c1cc2c(cc1N/C(=N/S(=O)(=O)c1ccccc1)c1ccc(Cl)cc1)OCO2,·,0,129*,i,257,102,96,-4,100
CC(C)(C)NC(=O)C(c1ccncc1)N(C(=O)c1csnn1)c1cccc2ccccc12 (stereo not given),3,6,143*,i,i,124,98,-21,98
Cc1cc(C(=O)NN=Cc2cc(N=Nc3ccccc3)ccc2O)n[nH]1,13,·,·,·,·,·,·,·,·
Clc1ccc(-c2cn3cc(Br)ccc3n2)cc1Cl,2,0,150*,i,393,109,93,-2,100
Cc1ccc(C=Nn2nnnc2N)cc1[N+](=O)[O-],4,·,·,·,·,·,·,·,·
O=C(c1ccc(CSc2nc3ccncc3[nH]2)cc1)N1CCCCC1,4,-3,106,i,384,98,·,·,·
Cc1cc(C)cc(NC(=O)C2(c3cccs3)CCOCC2)c1,5,1,136*,i,238,114,95,-7,96
CCCCNC(=O)C1C2C=CC(C2)C1C(=O)O (stereo not given),3,0,149*,i,118,110,96,-7,97
CN(Cc1ccccc1)S(=O)(=O)c1ccc2c(c1)n(C)c(=O)n2C,4,-41,2.0*[inhibitor],i,436,1.0*[inhibitor],101,5,103
CCOc1ccccc1-n1c(COc2ccccc2)nnc1SCC(N)=O,2,0,91,i,355,95,·,·,·
Cc1sc2nc(C)n(N=Cc3ccccc3O)c(=O)c2c1C,3,·,·,·,·,·,·,·,·
Cc1ccc(-c2nnn(CC(=O)NC3CCN(Cc4ccccc4)CC3)n2)cc1,1,1,71*[inhibitor],i,316,111,110,0,105
COc1ccccc1NC(=O)Cn1nnc(-c2ccccc2NC(=O)c2cc3ccccc3oc2=O)n1,-1,-7,76*[inhibitor],i,326,81,98,-1,99
O=C(/C=C/c1ccc(N2CCC(c3ccccc3)=N2)cc1)c1ccccc1,8,281*,78,i,424,·,94,-50,78
COc1cccc(C=NNC(=O)c2cnccn2)c1,8,·,·,·,·,·,·,·,·
O=C(O)C1Cc2[nH]cnc2C(c2ccccc2O)N1 (stereo not given),·,-1,60*[inhibitor],i,168,92,96,-2,96
SMILES,UCH37 DUB inh,MEKK2 mut-MEK5,MEKK3 PB1 HTS,Rce1 inh,T cell modulator,MEKK2 WT-MEK5,MEKK2wt confirm,MEKK2mut confirm,MEKK3 confirm
N=c1n(Cc2ccccc2)c2ccccc2n1CC(O)COc1ccc(Cl)cc1Cl (stereo not given),5,63*,111,i,·,220*,172,30,97
CN1CCCC(CC2Oc3ccccc3Sc3ccccc32)C1 (stereo not given),4,0,120,i,309,120,·,·,·
CCC(=O)NN=C(C)CC(=O)Nc1ccc2c(c1)OCCO2,-1,·,·,·,·,·,·,·,·
CCOc1ccc(C(=O)Nc2sc3c(c2C(=O)OC)CC(C)(C)NC3(C)C)cc1,-218,34,105,i,410,152*,137,13,100
C[N+](C)(C)CCNC(=O)c1cc[n+](Cc2ccccc2)c(C=NO)c1,1,·,·,·,·,·,·,·,·
COc1ccc(C(=O)c2c3ccccc3[n+]([O-])n2CCCN)cc1,-1,·,·,i,146,·,·,·,·
COc1ccc(C(=O)NN=C2CCS(=O)(=O)c3ccc(F)cc32)cc1OC,0,·,·,·,·,·,·,·,·
OCCCCNCc1ccc(OCc2ccc(Cl)cc2Cl)cc1,4,34*,110,i,326,169*,163,75*,108
CN(C)CCNc1nc2sc3c(c2c(=O)n1Cc1ccccc1)CCCCC3,7,22,106,i,·,149*,150,25,107
